Data taken from ChEMBL document CHEMBL3232988, “Design, synthesis and biological evaluation of a series of pyrano chalcone derivatives containing indole moiety as novel anti-tubulin agents” (Bioorg Med Chem, 2014).
The source made the active and inactive calls. No cut-off for these calls is given here.

Assays:
HepG2 [1] = assay: Antitumor activity against human HepG2 cells xenografted in BALB/c nude mouse assessed as tumor growth inhibition at 5 mg/kg, iv administered once every 2 days for 21 days measured every 3 days up to 35 days relative to control; assay type: functional; conditions: read-out: TGI
Summary of the method: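 Female BALB/c nude mice, six weeks old (16–18 g), inoculated in the right gluteal region with 1 × 10⁷ HepG2 cells in 0.1 mL DMEM. When tumours reached 100 mm³, mice were randomised into four groups of six. Dosing was by tail-vein injection; the vehicle group followed the test schedule. Tumours were measured by caliper every 3 days, with volume = π/6 × length × width × width.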

HepG2 [2] = assay: Antitumor activity against human HepG2 cells xenografted in BALB/c nude mouse assessed as tumor growth inhibition at 30 mg/kg, iv administered once every 2 days for 21 days measured every 3 days up to 35 days relative to control; assay type: functional; conditions: read-out: TGI
Summary of the method: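 Female BALB/c nude mice, six weeks old (16–18 g), inoculated in the right gluteal region with 1 × 10⁷ HepG2 cells in 0.1 mL DMEM. At 100 mm³, randomized into four groups of six. Tail-vein dosing every other day for 21 days; vehicle control on the same schedule; 5-Fu 5 mg/kg iv daily as reference. Caliper measurement every 3 days, volume = π/6 × length × width × width. Compared with control by t test.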

HepG2 [3] = assay: Cell cycle arrest in human HepG2 cells assessed as accumulation at G1-phase at 0.50 uM after 24 hrs by propidium iodide staining-based flow cytometric analysis (reference value: 42.5%); assay type: functional
Summary of the method: (§1)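 HepG2 cells (2 × 10⁵) cultured 24 h, then given 0.1% DMSO vehicle or compound for 24 h. Fixed in ice-chilled methanol at least 30 min at 4 °C, washed twice with PBS, then stained 0.5 h at 37 °C in PBS with 1 mg/mL RNase A and propidium iodide. DNA content measured by flow cytometry for phase distribution.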

[4] = Antiproliferative activity against human […] cells after 24 hrs by MTT assay; assay type: functional, cell-based
Summary of the method: (§2)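 Seeded at 1 × 10⁴ cells per well, incubated 24 h before treatment. MTT (20 µL of 5 mg/mL in PBS) added per well and incubated until purple precipitate appeared. Medium removed, precipitate dissolved in 150 µL DMSO, shaken 10 min, absorbance read at 570 nm. Growth expressed as percentage of untreated control.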

[5] = Cytotoxicity against human LO2 cells after 24 hrs by MTT assay; assay type: cell-based; conditions: L02, 24 h; summary of the method: as §2
Rattus norvegicus = organism: Rattus norvegicus; assay: Inhibition of rat tubulin polymerization at 10 uM measured for 60 mins by luminometric analysis
HepG2 [6] = assay: Cell cycle arrest in human HepG2 cells assessed as accumulation at S-phase at 0.25 uM after 24 hrs by propidium iodide staining-based flow cytometric analysis (reference value: 32%); assay type: functional; summary of the method: as §1
[7] = Antiproliferative activity against vincristine resistant human HCT8 cells after 24 hrs by MTT assay; assay type: functional, cell-based; conditions: HCT-8, 24 h; summary of the method: as §2
K562 = assay: Antiproliferative activity against human K562 cells after 24 hrs by MTT assay; assay type: functional, cell-based; conditions: K562, 24 h; summary of the method: as §2
A549 = assay: Antiproliferative activity against human A549 cells after 24 hrs by MTT assay; assay type: functional, cell-based; conditions: A549, 24 h; summary of the method: as §2
HepG2 [8] = assay: Cell cycle arrest in human HepG2 cells assessed as accumulation at G2/M-phase at 0.125 uM after 24 hrs by propidium iodide staining-based flow cytometric analysis (reference value: 25.5%); assay type: functional; summary of the method: as §1
HepG2 [9] = assay: Cell cycle arrest in human HepG2 cells assessed as accumulation at S-phase at 0.50 uM after 24 hrs by propidium iodide staining-based flow cytometric analysis (reference value: 32%); assay type: functional; summary of the method: as §1
SK-OV-3 = assay: Antiproliferative activity against human SKOV3 cells after 24 hrs by MTT assay; assay type: functional, cell-based; conditions: SK-OV-3, 24 h; summary of the method: as §2
HepG2 [10] = assay: Cell cycle arrest in human HepG2 cells assessed as accumulation at G2/M-phase at 0.375 uM after 24 hrs by propidium iodide staining-based flow cytometric analysis (reference value: 25.5%); assay type: functional; summary of the method: as §1
HepG2 [11] = assay: Antiproliferative activity against human HepG2 cells after 24 hrs by MTT assay; assay type: functional, cell-based; conditions: HepG2, 24 h; summary of the method: as §2
PC-3 = assay: Antiproliferative activity against human PC3 cells after 24 hrs by MTT assay; assay type: functional, cell-based; conditions: PC-3, 24 h; summary of the method: as §2
HepG2 [12] = assay: Cell cycle arrest in human HepG2 cells assessed as accumulation at S-phase at 0.375 uM after 24 hrs by propidium iodide staining-based flow cytometric analysis (reference value: 32%); assay type: functional; summary of the method: as §1
HepG2 [13] = assay: Cell cycle arrest in human HepG2 cells assessed as accumulation at G2/M-phase at 0.50 uM after 24 hrs by propidium iodide staining-based flow cytometric analysis (reference value: 25.5%); assay type: functional; summary of the method: as §1
MCF7 = assay: Antiproliferative activity against human MCF7 cells after 24 hrs by MTT assay; assay type: functional, cell-based; conditions: MCF7, 24 h; summary of the method: as §2
HepG2 [14] = assay: Cell cycle arrest in human HepG2 cells assessed as accumulation at G1-phase at 0.125 uM after 24 hrs by propidium iodide staining-based flow cytometric analysis (reference value: 42.5%); assay type: functional; summary of the method: as §1
[15] = Antiproliferative activity against taxol resistant human HCT8 cells after 24 hrs by MTT assay; assay type: functional, cell-based; conditions: HCT-8, 24 h; summary of the method: as §2
HepG2 [16] = assay: Cell cycle arrest in human HepG2 cells assessed as accumulation at G2/M-phase after 24 hrs by propidium iodide staining-based flow cytometric analysis; assay type: functional; summary of the method: as §1
HepG2 [17] = assay: Cell cycle arrest in human HepG2 cells assessed as accumulation at S-phase at 0.125 uM after 24 hrs by propidium iodide staining-based flow cytometric analysis (reference value: 32%); assay type: functional; summary of the method: as §1
HepG2 [18] = assay: Induction of apoptosis in human HepG2 cells after 48 hrs by propidium iodide staining-based flow cytometric analysis; assay type: functional, cell-based
HepG2 [19] = assay: Cell cycle arrest in human HepG2 cells assessed as accumulation at G2/M-phase at 0.25 uM after 24 hrs by propidium iodide staining-based flow cytometric analysis (reference value: 25.5%); assay type: functional; summary of the method: as §1
HCT-116 = assay: Antiproliferative activity against human HCT116 cells after 24 hrs by MTT assay; assay type: functional, cell-based; conditions: HCT-116, 24 h; summary of the method: as §2
HepG2 [20] = assay: Cell cycle arrest in human HepG2 cells assessed as accumulation at G1-phase at 0.375 uM after 24 hrs by propidium iodide staining-based flow cytometric analysis (reference value: 42.5%); assay type: functional; summary of the method: as §1

## O=c1[nH]cc(F)c(=O)[nH]1 [FLUOROURACIL]
HepG2 [1]
  inhibition in vivo at 5 mg/kg: 25.9%

## CCC(=O)Oc1ccc(C(=O)/C=C/c2ccc3c(ccn3C)c2)c2c1C=CC(C)(C)O2
HepG2 [2]
  inhibition in vivo at 30 mg/kg: 56.6%
HepG2 [3]
  Activity: 1.6%
[4]
  IC50: 1800 nM
[5]
  IC50: > 10000 nM
Rattus norvegicus
  inhibition: Active
HepG2 [6]
  Activity: 35%
[7]
  IC50: 450 nM
K562
  IC50: 800 nM
A549
  IC50: 680 nM
HepG2 [8]
  Activity: 26.2%
HepG2 [9]
  Activity: 12.4%
SK-OV-3
  IC50: 230 nM
HepG2 [10]
  Activity: 75%
HepG2 [11]
  IC50: 220 nM
PC-3
  IC50: 650 nM
HepG2 [12]
  Activity: 22.5%
HepG2 [13]
  Activity: 86%
MCF7
  IC50: 1500 nM
HepG2 [14]
  Activity: 30.7%
[15]
  IC50: 1600 nM
HepG2 [16]
  Activity: Dose-dependent effect
HepG2 [17]
  Activity: 43.1%
HepG2 [18]
  Activity: Dose-dependent effect
HepG2 [19]
  Activity: 60.7%
HCT-116
  IC50: 1280 nM
HepG2 [20]
  Activity: 2.5%
